# CHO parental Ca: counter-screen: ATP calcium response change in parental CHO cells; parental CHO-K1, ATP-induced calcium, Fluo-8 fluorescence; inhibition, % at 5.6 µM; 0.63% of 330,000 active; AID 463079;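 active means inhibition above that plate's mean sample inhibition plus 3 SD, cut at about 26% in these data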;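 further: 0% = ATP-challenged DMSO wells and 100% = DMSO wells without ATP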
#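 Assay system: parental CHO cells; Read-out basis: percent inhibition of ATP-evoked calcium rise, normalized to controls; Benchmarks: ATP and no-ATP DMSO wells; Compound dosing: single nominal dose of 5.6 µM per compound; Signal: Fluo-8 calcium dye fluorescence; Also added: ATP as calcium-mobilizing challenge; Repeats: singlicate.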
# OX1R antag-1: blocks the human orexin 1 receptor; O43613; CHO/OX1R cells, Fluo-8 calcium fluorescence, orexin A; inhibition, % at 5 µM; 0.43% of 330,000 active; AID 434989;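 active means inhibition above its plate's threshold, mean inhibition of all tested compounds on the plate plus 3 SD, cut at about 37% in these data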;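 further: 0% = orexin A challenge wells and 100% = SB-334867-A antagonist wells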
# Target sequence (O43613 whole entry, looked up): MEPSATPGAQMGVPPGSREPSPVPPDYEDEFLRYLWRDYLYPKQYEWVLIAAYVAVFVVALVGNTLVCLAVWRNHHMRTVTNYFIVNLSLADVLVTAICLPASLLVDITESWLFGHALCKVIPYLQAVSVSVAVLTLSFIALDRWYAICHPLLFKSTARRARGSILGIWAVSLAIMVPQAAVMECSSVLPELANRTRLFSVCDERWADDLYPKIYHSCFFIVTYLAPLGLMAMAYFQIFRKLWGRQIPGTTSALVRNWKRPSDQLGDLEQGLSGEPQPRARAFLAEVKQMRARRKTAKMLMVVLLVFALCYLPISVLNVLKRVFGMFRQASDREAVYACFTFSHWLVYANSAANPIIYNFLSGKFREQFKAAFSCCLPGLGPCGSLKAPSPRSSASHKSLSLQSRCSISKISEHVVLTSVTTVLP
# TAAR1 ag: agonists of human TAAR1. Q96RJ0. CHO RD-HGA16 TAAR1, Fluo-8 calcium fluorescence; vehicle wells 0%, saturating PEA agonist 100%. activation, % at 3 µM. 0.99% of 360,000 active. AID 624467;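 active means activation above the mean activation of all test compounds in the run plus 3 SD, cut at about 38% in these data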
# Target sequence (Q96RJ0 whole entry, looked up): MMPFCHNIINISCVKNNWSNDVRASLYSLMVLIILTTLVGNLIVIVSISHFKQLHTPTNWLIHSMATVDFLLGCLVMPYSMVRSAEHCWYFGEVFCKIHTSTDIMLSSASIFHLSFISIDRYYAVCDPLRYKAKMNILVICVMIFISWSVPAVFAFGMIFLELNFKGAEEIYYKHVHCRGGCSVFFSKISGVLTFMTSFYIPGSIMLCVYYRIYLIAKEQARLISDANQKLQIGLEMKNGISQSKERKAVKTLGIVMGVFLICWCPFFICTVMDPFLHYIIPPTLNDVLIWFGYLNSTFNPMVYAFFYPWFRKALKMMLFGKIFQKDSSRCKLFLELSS
#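 System: CHO-derived RD-HGA16 cells with stable Gα16 and human TAAR1 / Times: 17-24 h plating, Fluo-8 75 min 37 °C, 30 min RT / Technique: calcium-sensitive Fluo-8 signal, excitation 470-495, emission 515-575 nm / Measure: % activation relative to PEA EC100 response / Benchmarks: DMSO and PEA EC100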
# TAAR1 antagonist: antagonists of human TAAR1; Q96RJ0; CHO RD-HGA16 TAAR1, Fluo-8 calcium fluorescence, antagonist; inhibition, % at 3 µM; 1.5% of 360,000 active; AID 624466;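 active means inhibition above a per-plate cutoff, the mean inhibition of test compounds on that plate plus 3 SD, cut at about 49% in these data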;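 further: 0% = DMSO plus EC80 beta-PEA response and 100% = DMSO alone without agonist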
#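 Material: RD-HGA16 CHO cells with stable hTAAR1 and Gα16; Dosing: single nominal final test compound concentration of 3 µM; Schedule: seeding 17-24 h prior, 75-min 37 °C, 30-min RT dye loading; Detection: kinetic Fluo-8 calcium fluorescence measurement; Measure: % inhibition from peak post-agonist over basal fluorescence ratio; Benchmarks: vehicle and agonist controls.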
# OX1R antag-2: blocks the human orexin 1 receptor; OX1R-expressing cells, FRET antagonist read-out; inhibition, % at 6.6 µM; 1.8% of 330,000 active; in the data active means inhibition mostly above about 38%, no sharp cut-off; inactive means mostly below about 40%;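 further: 0% = agonist challenge alone and 100% = reference antagonist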
# GPR7 antagonist: antagonists of human GPR7 (neuropeptides B/W receptor 1); GPR7-expressing cells, fluorescence antagonist assay; inhibition, % at 4.4 µM; 1.1% of 290,000 active; AID 1861; in the data active means inhibition above about 16%, passing the limit was not always enough;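 further: cells stimulated with the agonist NPW; 0% = agonist with vehicle and 100% = vehicle without agonist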
# GPR7 antag cf: human GPR7 antagonism, confirmation assay; shares compounds with GPR7 antagonist; 52% of 2,400 active; AID 1952; inhibition, % at 4.4 µM; GPR7-expressing cells, calcium fluorescence antagonist mode; in the data active means inhibition above about 24%;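 further: stimulated with the GPR7 agonist NPW; 0% = agonist plus vehicle and 100% = vehicle alone without agonist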
# MCHR1 antagonist: MCHR1 (human) antagonism in GPR7 counter-screen; shares compounds with GPR7 antagonist; AID 2148; 62% of 2,400 active; inhibition, % at 4.4 µM; MCHR1-expressing cells, fluorescence antagonist assay; in the data active means inhibition above about 22%;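 further: 0% = vehicle with agonist and 100% = vehicle without agonist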
# * = called active by the depositor; x = no result given. Sampled rows, rich in hits. Any-hit rate of the full collection: about 4.5%.
SMILES,CHO parental Ca,OX1R antag-1,TAAR1 ag,TAAR1 antagonist,OX1R antag-2,GPR7 antagonist,GPR7 antag cf,MCHR1 antagonist
COC(=O)c1ccc(CSCc2ccc(C#N)cc2)cc1,9.7,-13.9,x,x,4.2,48.0*,54.6*,56.1*
CCC(=O)c1ccc(OCc2ccccc2)c(OC)c1,-8.0,-24.9,7.9,-7.8,21.5,-8.4,x,x
Cc1ncc([N+](=O)[O-])n1CC(=O)N/N=C/c1ccccc1F,22.7,-6.8,4.3,-7.6,28.9,-11.8,x,x
Cc1ccc(S(=O)(=O)NCc2ccc(C(=O)N3CCN(c4ccc([N+](=O)[O-])cc4)CC3)cc2)cc1,22.6,-11.7,-1.3,-30.6,0.3,41.0*,26.3*,67.3*
CN(C)CCCN(C(=O)CCc1ccccc1)c1nc2ccc(Br)cc2s1,1.4,-17.0,17.3,34.8,7.7,23.8*,67.5*,72.8*
Cc1cccc(CS(=O)(=O)c2ncc(Cl)c(C(=O)Nc3c(C)cccc3C)n2)c1,23.5,76.9*,1.0,5.9,88.8*,50.6*,58.0*,97.4*
CCN(Cc1ccccc1)C(c1ccccn1)c1nnnn1C(C)(C)CC (stereo unspecified),-11.6,9.5,2.6,-11.6,15.4,21.9*,25.3*,55.9*
COc1cccc(-c2c(C(=O)N/N=C/c3cccs3)nnn2-c2nonc2N)c1,-13.8,-21.8,x,x,21.2,-25.7,x,x
COc1ccccc1-c1nnc(C2CCN(S(=O)(=O)c3ccc([N+](=O)[O-])cc3)CC2)o1,-20.8,-6.4,6.8,4.0,21.8,21.2*,48.2*,31.7*
Cc1nn(C)c(C(=O)NCc2ccc(Cl)cc2)c1Cl,11.4,23.7,1.6,6.8,30.1,-7.9,x,x
O=C(c1ccc(CS(=O)Cc2ccc(Cl)cc2)o1)N1CCN(c2ccccn2)CC1 (stereo unspecified),-17.9,-34.1,9.7,5.5,16.3,-3.9,x,x
COc1ccccc1Nc1c([N+](=O)[O-])cncc1[N+](=O)[O-],-2.8,1.7,-0.5,13.0,56.8,6.6,x,x
CCC(=O)N1CCN(c2ccccc2NC(=O)Cc2ccccc2)CC1,-14.8,-32.1,-1.1,13.2,19.3,22.3*,15.3,22.0*
COC(=O)C1=C(C)N(CC(C)C)C(=S)NC1c1ccc(Cl)cc1 (stereo unspecified),x,x,-2.1,-11.0,x,x,x,x
CN(C)CCNc1nc2sc3c(c2c(=O)n1-c1ccccc1)CCCCC3,-35.8,-38.4,5.3,0.3,11.1,-6.1,x,x
Cc1ccccc1CN(C)CCS(=O)(=O)c1cc(Cl)ccc1Cl,-5.9,-0.8,-6.2,-19.7,20.0,9.7,x,x
COc1ccc(CC(=O)N2CCNC2=O)cc1,-9.2,-1.6,5.0,5.5,2.9,29.9*,-12.7,-1.3
COc1ccc(N(C(=O)Cn2nnc(-c3ccc(F)cc3)n2)C(C)C(=O)NC2CCCC2)cc1 (stereo unspecified),-21.7,-24.0,-2.9,-7.2,6.3,2.3,x,x
CCn1c(O)c(/C=C2\C=Nc3ccccc32)sc1=Nc1ccc(C)cc1,-8.8,-27.7,8.6,-0.8,18.4,1.4,x,x
NS(=O)(=O)c1ccc(CCNCc2cc(Cl)ccc2OCc2ccccc2)cc1,6.1,-10.4,13.3,36.9,4.9,27.8*,27.5*,56.9*
COc1cccc(NC(=O)Nc2nc(SC(C)(C)C)ns2)c1,73.6*,75.1*,18.9,58.9*,36.5,29.1*,59.9*,71.6*
COC(=O)C1=C(C)N(Cc2ccccc2)C(=NCc2cccc(C(F)(F)F)c2)N[C@H]1c1cccc(F)c1,15.5,2.4,41.5*,34.5,35.3,37.5*,70.1*,71.2*
Cc1cc(=O)oc2c3c(cc(OCC(=O)NCCC(=O)O)c12)OC(C)(C)CC3,x,x,1.5,6.1,x,-2.6,x,x
Cc1ccc(C(=O)Nc2nc(-c3ccccn3)cs2)s1,-11.6,7.3,5.0,0.9,5.6,x,x,x
CC12CCC3c4ccc(O)cc4CCC3C1CCC2=O (stereo unspecified),-9.5,-13.8,5.2,19.9,28.3,x,x,x
SMILES,CHO parental Ca,OX1R antag-1,TAAR1 ag,TAAR1 antagonist,OX1R antag-2,GPR7 antagonist,GPR7 antag cf,MCHR1 antagonist
COC(=O)c1cc(C)nc(Nc2nc(C(N)Cc3ccc(Cl)cc3)cs2)n1 (stereo unspecified),x,x,9.2,9.7,x,x,x,x
CC(=O)c1ccc(NC(=O)CSc2ccc(-c3sc(C)nc3C)nn2)cc1,-3.3,-6.6,12.6,63.5*,19.4,26.5*,42.6*,75.9*
CCOc1ccccc1CNC(=O)c1cc2occc2n1C,-14.9,-36.1,-1.3,17.0,10.9,24.0*,16.4,14.9
O=[N+]([O-])c1ccc(Oc2ccc(OCc3ccccc3)cc2)nc1,26.5,1.2,4.0,21.3,12.8,61.4*,39.9*,60.9*
CC(C)c1cccc(C(C)C)c1NC(=O)CNCc1ccccc1F,-21.1,-20.2,0.5,-1.7,20.6,21.9*,29.8*,32.5*
CN1CCCN(c2ccc([N+](=O)[O-])cc2)CC1,-7.3,-9.1,6.5,-29.5,23.0,17.0,x,x
COc1cccc(CC(=O)N2CCCC(CO)(Cc3ccc(F)cc3F)C2)c1 (stereo unspecified),-0.7,-34.6,1.6,-11.8,16.1,26.0*,-6.7,-8.8
COc1ccc(Br)cc1C1NC(=O)NC(C)=C1C(=O)N(C)C (stereo unspecified),-5.2,-11.9,7.0,9.6,2.1,23.3*,5.3,4.4
O=C(Cn1cnc2nc3n(c2c1=O)CCC3)NCc1ccccc1,-0.7,2.6,17.3,-18.5,0.4,-7.5,x,x
CC1Oc2ccccc2N(CC(=O)NCC2CCCO2)C1=O (stereo unspecified),-5.5,-14.3,1.6,9.1,1.8,-9.2,x,x
Cc1ccc(C)c(NC(=O)Cc2nc(CCl)cs2)c1,-3.5,-11.4,-1.6,2.1,4.4,3.8,x,x
Cc1ccc(NS(=O)(=O)c2ccc(C(=O)N3CCCCCCC3)cc2)cc1,-1.3,-7.4,54.2*,18.2,21.0,25.9*,29.1*,27.9*
O=C(Nc1ccccc1-c1nnn(CC(=O)N2CCOCC2)n1)c1ccccc1F,-7.9,-4.9,6.6,7.1,26.1,-4.1,x,x
O=C(Nc1ccc(N2CCCC2)cc1)c1ccc(Br)o1,-14.4,0.1,1.3,17.7,25.2,14.3,x,x
Cc1cccc2sc(N(CCCN(C)C)C(=O)c3nc4ccccc4s3)nc12,-1.9,-7.1,1.4,-9.6,29.2,-2.3,x,x
